Measured values published in ChEMBL document CHEMBL1155909, “Discovery and stereoselective synthesis of the novel isochroman neurokinin-1 receptor antagonist 'CJ-17,493'” (Bioorg Med Chem, 2008).
Values belong to the molecule of their own block, whether it stands above or below them.

Experiments:
Gerbillinae [1] = test: Inhibition of [Sar9, Met(O2)11]SP-induced foot tapping in sc dosed gerbil
Mustela putorius furo [2] = test: Antiemetic activity against cisplatin-induced emesis in sc dosed ferrets; assay type: functional, organism-based
Summary of the method: (§1)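 Ferrets were given the test compound sc 30 min before cisplatin (10 mg/kg, ip). Retching and vomiting/gagging episodes were counted against vehicle control. Groups were n = 4–5, data are mean ± SEM, and Student's t-test was used. Results are given as ED90 (mg/kg, sc) or as % inhibition at the stated dose.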

[3] = Oral bioavailability in rat at 1 to 30 mg/kg; assay type: ADME, organism-based; conditions: in vivo
Summary of the method: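 Rats received 1–30 mg/kg orally as the hydrochloride salt dissolved in water. Oral bioavailability was determined against iv data.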

Cytochrome P450 2D6 = Cytochrome P450 2D6 (Homo sapiens, UniProt P10635); test: Binding affinity to human CYP2D6 using bufuralol as substrate; assay type: ADME
Chain of Cytochrome P450 2D6 (P10635 whole entry): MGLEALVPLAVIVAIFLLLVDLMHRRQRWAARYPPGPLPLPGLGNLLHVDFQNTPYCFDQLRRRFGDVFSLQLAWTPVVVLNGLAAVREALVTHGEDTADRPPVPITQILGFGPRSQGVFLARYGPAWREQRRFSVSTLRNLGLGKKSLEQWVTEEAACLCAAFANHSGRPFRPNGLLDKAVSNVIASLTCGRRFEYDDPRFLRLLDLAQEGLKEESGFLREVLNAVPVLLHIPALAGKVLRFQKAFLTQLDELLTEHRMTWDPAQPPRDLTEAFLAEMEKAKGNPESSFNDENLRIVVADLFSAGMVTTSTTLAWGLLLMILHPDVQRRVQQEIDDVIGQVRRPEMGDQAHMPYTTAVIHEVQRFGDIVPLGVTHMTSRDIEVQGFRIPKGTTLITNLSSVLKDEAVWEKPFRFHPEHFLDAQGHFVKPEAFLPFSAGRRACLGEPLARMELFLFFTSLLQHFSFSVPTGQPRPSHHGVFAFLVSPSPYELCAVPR

Liver microsomes = test: Metabolic stability in human liver microsome assessed as ratio of half life between CYP2D6-deficient microsome and CYP2D6-deficient microsome with addition of exogenous CYP2D6; assay type: ADME
Summary of the method: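 Half-lives were measured in CYP2D6-deficient human liver microsomes with and without added exogenous CYP2D6. The value is the ratio of the half-life without CYP2D6 to the half-life with it.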

Substance-P receptor = Substance-P receptor (Homo sapiens, UniProt P25103); test: Displacement of [3H]SP from NK1 receptor in human IM9 cells
Chain of Substance-P receptor (P25103 whole entry): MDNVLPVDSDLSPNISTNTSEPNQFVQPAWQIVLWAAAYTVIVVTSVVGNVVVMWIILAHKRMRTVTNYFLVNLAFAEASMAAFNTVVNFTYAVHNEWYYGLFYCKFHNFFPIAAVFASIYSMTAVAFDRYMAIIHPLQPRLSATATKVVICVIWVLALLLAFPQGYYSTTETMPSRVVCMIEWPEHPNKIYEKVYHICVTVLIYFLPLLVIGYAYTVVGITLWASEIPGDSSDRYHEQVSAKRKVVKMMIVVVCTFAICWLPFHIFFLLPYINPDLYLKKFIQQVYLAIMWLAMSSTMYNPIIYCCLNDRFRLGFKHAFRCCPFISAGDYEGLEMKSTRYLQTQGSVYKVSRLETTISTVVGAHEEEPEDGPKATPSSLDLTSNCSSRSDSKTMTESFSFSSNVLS

CYP2D6 = CYP2D6 (Homo sapiens, UniProt P10635); test: Inhibition of human CYP2D6 at 5 uM; assay type: ADME
Chain of CYP2D6 (P10635 whole entry): as the sequence (P10635 whole entry) above

[4] = Oral bioavailability in dog at 5 mg/kg; assay type: ADME, organism-based, Canis lupus familiaris; conditions: in vivo
Summary of the method: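 Dogs were dosed orally at 5 mg/kg as a water solution. Oral bioavailability was determined.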

[5] = Half life in rat at 0.3 mg/kg, iv; assay type: ADME, organism-based; parameters: dose 0.3 mg/kg, route intravenous; conditions: in vivo
Summary of the method: (§2)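 Rats received 0.3 mg/kg iv. Plasma clearance, steady-state volume of distribution and half-life were derived from plasma levels.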

[6] = Half life in dog at 1 mg/kg, iv; assay type: ADME, organism-based, Canis lupus familiaris; parameters: dose 1 mg/kg, route intravenous; conditions: in vivo
Summary of the method: (§3)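 Dogs received 1 mg/kg iv. Plasma clearance, steady-state volume of distribution and half-life were derived.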

[7] = Volume of distribution at steady state in dog at 1 mg/kg, iv; assay type: ADME, organism-based, Canis lupus familiaris; parameters: dose 1 mg/kg, route intravenous; conditions: in vivo, read-out: Vdss
Summary of the method: as §3

[8] = Displacement of [3H]desmethoxyverapamil from L-type calcium channel
[9] = Clearance in dog at 1 mg/kg, iv; assay type: ADME, organism-based, Canis lupus familiaris; parameters: dose 1 mg/kg, route intravenous; conditions: in vivo
Summary of the method: as §3

[10] = molecular target: Sodium channel protein type 2 subunit alpha (Rattus norvegicus, UniProt P04775); test: Displacement of [3H]batrachotoxinin from rat sodium channel type 2A subunit expressed in CHO-CNa2A cells […]; assay type: cell-based
Chain of Sodium channel protein type 2 subunit alpha (P04775 whole entry): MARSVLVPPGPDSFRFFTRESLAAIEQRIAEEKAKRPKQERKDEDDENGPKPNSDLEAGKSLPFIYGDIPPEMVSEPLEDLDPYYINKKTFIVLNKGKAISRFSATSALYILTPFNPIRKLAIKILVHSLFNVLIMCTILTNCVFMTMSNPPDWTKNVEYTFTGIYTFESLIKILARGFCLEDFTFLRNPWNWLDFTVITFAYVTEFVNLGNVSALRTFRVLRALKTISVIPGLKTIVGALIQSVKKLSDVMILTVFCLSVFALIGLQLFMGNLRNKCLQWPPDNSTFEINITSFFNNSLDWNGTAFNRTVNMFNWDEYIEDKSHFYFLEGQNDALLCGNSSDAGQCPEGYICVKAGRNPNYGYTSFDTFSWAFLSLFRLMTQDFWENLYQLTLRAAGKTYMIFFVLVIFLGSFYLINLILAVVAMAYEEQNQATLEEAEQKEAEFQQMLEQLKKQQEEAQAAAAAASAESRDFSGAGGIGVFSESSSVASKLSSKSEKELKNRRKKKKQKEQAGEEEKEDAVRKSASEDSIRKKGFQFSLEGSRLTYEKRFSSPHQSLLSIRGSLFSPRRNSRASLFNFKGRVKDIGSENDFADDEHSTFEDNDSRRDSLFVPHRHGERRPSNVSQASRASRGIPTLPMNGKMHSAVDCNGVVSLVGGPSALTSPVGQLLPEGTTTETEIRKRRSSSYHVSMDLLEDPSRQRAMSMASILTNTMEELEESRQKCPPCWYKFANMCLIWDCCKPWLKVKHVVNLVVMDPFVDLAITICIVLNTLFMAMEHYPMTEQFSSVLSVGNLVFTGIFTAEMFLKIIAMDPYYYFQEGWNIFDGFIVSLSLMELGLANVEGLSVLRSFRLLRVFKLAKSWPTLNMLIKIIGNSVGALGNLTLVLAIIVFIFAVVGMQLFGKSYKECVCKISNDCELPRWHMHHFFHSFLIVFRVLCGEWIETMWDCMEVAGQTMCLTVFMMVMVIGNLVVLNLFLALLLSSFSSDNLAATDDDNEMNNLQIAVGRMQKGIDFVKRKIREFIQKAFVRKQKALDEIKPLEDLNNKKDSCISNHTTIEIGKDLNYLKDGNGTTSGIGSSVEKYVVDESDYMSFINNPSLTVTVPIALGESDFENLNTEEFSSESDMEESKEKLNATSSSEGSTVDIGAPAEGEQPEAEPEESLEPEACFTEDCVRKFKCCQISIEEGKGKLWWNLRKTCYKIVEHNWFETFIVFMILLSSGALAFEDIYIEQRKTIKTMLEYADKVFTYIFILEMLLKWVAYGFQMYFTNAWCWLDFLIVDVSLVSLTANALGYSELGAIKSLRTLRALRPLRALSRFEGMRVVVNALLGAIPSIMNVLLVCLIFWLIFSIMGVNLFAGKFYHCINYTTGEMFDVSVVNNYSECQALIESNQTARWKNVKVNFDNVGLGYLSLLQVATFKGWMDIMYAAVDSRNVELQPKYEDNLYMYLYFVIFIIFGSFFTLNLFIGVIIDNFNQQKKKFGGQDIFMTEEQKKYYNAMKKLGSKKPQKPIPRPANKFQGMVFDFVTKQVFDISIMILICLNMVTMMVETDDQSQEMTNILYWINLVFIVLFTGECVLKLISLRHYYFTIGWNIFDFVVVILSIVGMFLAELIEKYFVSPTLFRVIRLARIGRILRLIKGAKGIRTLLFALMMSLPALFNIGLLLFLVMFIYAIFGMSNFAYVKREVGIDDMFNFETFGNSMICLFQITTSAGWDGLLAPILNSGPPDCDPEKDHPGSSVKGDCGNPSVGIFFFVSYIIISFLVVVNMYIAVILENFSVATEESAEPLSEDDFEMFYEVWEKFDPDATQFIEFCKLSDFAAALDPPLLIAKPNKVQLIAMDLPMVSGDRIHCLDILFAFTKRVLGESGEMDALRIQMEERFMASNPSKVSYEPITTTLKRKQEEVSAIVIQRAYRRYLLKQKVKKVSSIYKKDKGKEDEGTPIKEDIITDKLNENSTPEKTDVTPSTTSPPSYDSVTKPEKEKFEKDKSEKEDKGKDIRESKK

[11] = Volume of distribution at steady state in rat at 0.3 mg/kg, iv; assay type: ADME, organism-based; parameters: dose 0.3 mg/kg, route intravenous; conditions: in vivo, read-out: Vdss
Summary of the method: as §2

[12] = Clearance in rat at 0.3 mg/kg, iv; assay type: ADME, organism-based; parameters: dose 0.3 mg/kg, route intravenous; conditions: in vivo
Summary of the method: as §2

[13] = molecular target: Substance-P receptor (Cavia porcellus) (UniProt P30547); test: Activity at NK1 receptor in po dosed guinea pig ureter assessed as capsaicin-induced plasma protein leakage; assay type: organism-based
Chain of Substance-P receptor (Cavia porcellus) (P30547 whole entry): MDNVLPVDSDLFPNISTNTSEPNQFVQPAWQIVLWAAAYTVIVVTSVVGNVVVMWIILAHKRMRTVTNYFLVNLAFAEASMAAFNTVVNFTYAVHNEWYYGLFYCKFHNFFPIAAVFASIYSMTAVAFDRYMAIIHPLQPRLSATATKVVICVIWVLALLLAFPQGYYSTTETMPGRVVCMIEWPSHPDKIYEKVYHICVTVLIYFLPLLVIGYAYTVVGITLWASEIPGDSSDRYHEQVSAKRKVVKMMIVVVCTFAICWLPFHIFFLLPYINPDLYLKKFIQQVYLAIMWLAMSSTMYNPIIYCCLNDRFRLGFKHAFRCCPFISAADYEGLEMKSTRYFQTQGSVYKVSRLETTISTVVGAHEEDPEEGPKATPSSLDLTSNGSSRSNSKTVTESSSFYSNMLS
Summary of the method: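 Guinea pigs were dosed orally. Capsaicin (30 µM) was given ip and caused plasma protein leakage in the ureter, taken as activation of peripheral NK1 receptors. Inhibition was measured across doses, and the ED50 was derived in mg/kg, po.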

Gerbillinae [14] = test: Inhibition of [Sar9, Met(O2)11]SP-induced foot tapping in gerbil at 1 mg/kg, sc relative to CP-122721; conditions: Gerbillinae, sc; for inhibition in vivo at 1 mg/kg: route subcutaneous
Mustela putorius furo [15] = test: Antiemetic activity against cisplatin-induced emesis in ferrets at 0.3 mg/kg, sc; assay type: functional; conditions: route subcutaneous
Summary of the method: as §1

Mustela putorius furo [16] = test: Antiemetic activity against cisplatin-induced emesis in ferrets at 0.1 mg/kg, sc; assay type: functional; conditions: route subcutaneous
Summary of the method: as §1

Gerbillinae [17] = test: Inhibition of [Sar9, Met(O2)11]SP-induced foot tapping in gerbil at 0.1 mg/kg, sc relative to CP-122721; conditions: Gerbillinae, sc
[18] = Mustela putorius, sc, read-out: ED90

Compound: COc1ccc(OC(F)(F)F)cc1CN[C@H]1CCCN[C@H]1c1ccccc1
ED50 (Gerbillinae [1]): 0.28 mg/kg
ED100 (Mustela putorius furo [2]): >=0.3 mg kg-1
ED90 (Mustela putorius furo [2]; [18]): 0.09 mg/kg

Compound: COc1cc2c(cc1CN[C@H]1CCCN[C@H]1c1ccccc1)[C@](C)(C(F)(F)F)OCC2.Cl.Cl
bioavailability [3]: < 1%

Ki (Cytochrome P450 2D6): 1340 nM
Ratio (Liver microsomes): 1.16
IC50 (Substance-P receptor): 0.2 nM
inhibition at 5 µM (CYP2D6): 54.8%
Compound: COc1ccc(C(C)(C)C(F)(F)F)cc1CN[C@H]1CCCN[C@H]1c1ccccc1
ED50 (Gerbillinae [1]): 0.12 mg/kg
ED100 (Mustela putorius furo [2]): 1 mg/kg
ED90 (Mustela putorius furo [2]; [18]): 0.21 mg/kg

Compound: COc1cc2c(cc1CN[C@H]1CCCN[C@H]1c1ccccc1)[C@](C)(C(F)(F)F)OCC2.O
bioavailability [4]: 9.8%

IC50 (Substance-P receptor): 0.34 nM
Compound: COc1cc2c(cc1CN[C@H]1CCCN[C@H]1c1ccccc1)[C@@](C)(C(F)(F)F)OCC2

Ki (Cytochrome P450 2D6): 70 nM
Ratio (Liver microsomes): 4.25
IC50 (Substance-P receptor): 0.9 nM
inhibition at 5 µM (CYP2D6): 95.6%
Compound: COc1ccc(CC(F)(F)F)cc1CN[C@H]1CCCN[C@H]1c1ccccc1
ED50 (Gerbillinae [1]): 0.03 mg/kg
ED90 (Mustela putorius furo [2]): < 0.1 mg/kg
ED100 (Mustela putorius furo [2]): 0.1 mg/kg

Compound: COc1cc2c(cc1CN[C@H]1CCCN[C@H]1c1ccccc1)[C@](C)(C(F)(F)F)OCC2 [listing 1 of 2 here]
half-life [5]: 8.8 h
half-life [6]: 3.8 h
Vd [7]: 11 L/kg
ED50 (Gerbillinae [1]): 0.043 mg/kg
IC50 [8]: 164 nM
IC50 (Substance-P receptor): < 0.1 nM
Ki (Substance-P receptor): 0.2 nM
clearance [9]: 31.7 mL/min/kg
ED90 (Mustela putorius furo [2]; [18]): 0.07 mg/kg
IC50 [10]: 48 nM
Vd [11]: 7 L/kg
clearance [12]: 11 mL/min/kg

Ki (Cytochrome P450 2D6): 2100 nM
Ratio (Liver microsomes): 2
IC50 (Substance-P receptor): < 0.1 nM
inhibition at 5 µM (CYP2D6): 43.1%
Compound: COc1ccc(C(C(F)(F)F)C(F)(F)F)cc1CN[C@H]1CCCN[C@H]1c1ccccc1
ED50 (Gerbillinae [1]): 0.33 mg/kg
ED100 (Mustela putorius furo [2]): 0.9 mg/kg
ED90 (Mustela putorius furo [2]; [18]): 0.48 mg/kg

Compound: COc1cc2c(cc1CN[C@H]1CCCN[C@H]1c1ccccc1)[C@](C)(C(F)(F)F)OCC2 [listing 2 of 2 here]
ED50 [13]: 0.005 mg/kg

IC50 (Substance-P receptor): < 0.1 nM
inhibition at 5 µM (CYP2D6): 92.9%
Compound: COc1ccc(C(OC)C(F)(F)F)cc1CN[C@H]1CCCN[C@H]1c1ccccc1 (mixture of isomers)
inhibition in vivo at 1 mg/kg (Gerbillinae [14]): 67%

Ratio (Liver microsomes): 1.83
IC50 (Substance-P receptor): 0.7 nM
inhibition at 5 µM (CYP2D6): 46.6%
Compound: COc1ccc(C(F)C(F)(F)F)cc1CN[C@H]1CCCN[C@H]1c1ccccc1 (mixture of isomers)
inhibition in vivo at 0.3 mg/kg (Mustela putorius furo [15]): 97%
ED50 (Gerbillinae [1]): 0.16 mg/kg
inhibition in vivo at 0.1 mg/kg (Mustela putorius furo [16]): 97%

IC50 (Substance-P receptor): < 0.1 nM
Compound: COc1ccc(C(C)(F)C(F)(F)F)cc1CN[C@H]1CCCN[C@H]1c1ccccc1 (mixture of isomers)
inhibition in vivo at 0.1 mg/kg (Gerbillinae [17]; dose 0.1 mg/kg, route subcutaneous): 30%
inhibition in vivo at 1 mg/kg (Gerbillinae [14]): 57%

IC50 (Substance-P receptor): < 0.1 nM
inhibition at 5 µM (CYP2D6): 66.4%
Compound: COc1cc2c(cc1CN[C@H]1CCCN[C@H]1c1ccccc1)C(C(F)(F)F)OC2 (mixture of isomers)
% inhibition at 0.1 mg/kg (Gerbillinae [17]): 84%
inhibition in vivo at 0.1 mg/kg (Mustela putorius furo [16]): 99%

IC50 (Substance-P receptor): < 0.1 nM
Compound: COc1cc2c(cc1CN[C@H]1CCCN[C@H]1c1ccccc1)C(C)(C(F)(F)F)CC2 (mixture of isomers)
% inhibition at 0.1 mg/kg (Gerbillinae [17]): 68%
% inhibition at 1 mg/kg (Gerbillinae [14]): 80%
